Laboratory results from ChEMBL document CHEMBL1165919, “Synthesis, vasorelaxant activity and antihypertensive effect of benzo[d]imidazole derivatives” (Bioorg Med Chem, 2010).
The source made the active and inactive calls. No cut-off for these calls is given here.

Legend:
Aorta [1] = assay: Vasorelaxant activity in Wistar rat endothelium-intact thoracic aortic ring assessed as inhibition of noradrenaline-induced contraction treated after noradrenaline challenge measured after 60 mins; type: functional, tissue-based; conditions: 1 h
How it was run: (§1)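 Thoracic aorta came from male Wistar rats (250–350 g), cleaned and cut into 4–5 mm rings. Endothelium was rubbed off some rings with forceps and its absence confirmed by no relaxation to carbachol. Rings were washed every 30 min for 2 h, pre-contracted with noradrenaline (0.1), then given the test agent cumulatively. Concentration-response curves (n=5–6, mean ± SEM) were fitted nonlinearly to give EC50.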

Aorta [2] = assay: Vasorelaxant activity in Wistar rat endothelium-denuded thoracic aortic ring assessed as inhibition of noradrenaline-induced contraction treated after noradrenaline challenge measured after 60 mins; type: functional, tissue-based; how it was run: as §1
Rattus norvegicus [3] = assay: Antihypertensive activity in SHR rat assessed as moderate decrease in systolic blood pressure at 50 mg/kg, po after 6 hrs; conditions: Artery
Aorta [4] = assay: Ratio of pimobendan EC50 to compound EC50 for vasorelaxant activity in pre-contracted Wistar rat endothelium-intact thoracic aortic ring; type: functional
Rattus norvegicus [5] = assay: Antihypertensive activity in po dosed SHR rat assessed as decrease in systolic blood pressure after 6 hrs; type: functional, organism-based; conditions: Artery
Rattus norvegicus [6] = assay: Antihypertensive activity in SHR rat assessed as moderate decrease in systolic blood pressure at 50 mg/kg, po after 6 hrs; type: functional, organism-based; design: dose 50 mg/kg; conditions: Artery
Rattus norvegicus [7] = assay: Antihypertensive activity in SHR rat assessed as sustained decrease in systolic blood pressure at 100 mg/kg, po after 6 hrs; type: functional, organism-based; design: dose 100 mg/kg; conditions: Artery
Rattus norvegicus [8] = assay: Antihypertensive activity in SHR rat assessed as effect on heart rate at 50 mg/kg, po after 6 hrs; type: functional, organism-based; design: dose 50 mg/kg
Rattus norvegicus [9] = assay: Antihypertensive activity in SHR rat assessed as effect on heart rate at 100 mg/kg, po after 6 hrs; type: functional, organism-based; design: dose 100 mg/kg
Rattus norvegicus [10] = assay: Antihypertensive activity in SHR rat assessed as effect on heart rate at 25 mg/kg, po after 6 hrs; type: functional, organism-based; design: dose 25 mg/kg
Rattus norvegicus [11] = assay: Antihypertensive activity in SHR rat assessed as decrease in systolic blood pressure at 25 mg/kg, po after 6 hrs; type: functional, organism-based; design: dose 25 mg/kg; conditions: Artery
[12] = Rattus norvegicus, Wistar, Aorta, 1 h
[13] = Rattus norvegicus, Wistar, Aorta, 1 h, read-out: EC50

Structure (SMILES) | EC50 (Aorta [1]) | Emax (Aorta [1]) | Emax (Aorta [2]; [12]) | EC50 (Aorta [2]; [13]) | also measured
CN(C)c1ccc(-c2nc3cc(C(F)(F)F)ccc3[nH]2)cc1 | 550 µM | 63.2% | 30.9% | 550 µM | 
COc1ccc(-c2nc3cc([N+](=O)[O-])ccc3[nH]2)c(OC)c1OC | 3.23 µM | 90% | 58.9% | 43.6 µM | 
COc1ccccc1-c1nc2cc(C(F)(F)F)ccc2[nH]1 | 210 µM | 75.1% | 45.7% | 575 µM | 
C[N+](C)(C)CCOC(N)=O.[Cl-] [CARBACHOL] | 0.51 µM | 106% |  |  | EC50 (Aorta [2]): Not Active; Emax (Aorta [2]): inactive
CCOC(=O)C1=C(C)NC(C)=C(C(=O)OC)C1c1cccc([N+](=O)[O-])c1 (stereo not drawn) [NITRENDIPINE] |  |  | 98.9% | 0.03 µM | 
O=[N+]([O-])c1ccccc1-c1nc2cc(C(F)(F)F)ccc2[nH]1 | 3.18 µM | 93.2% | 85.3% | 15 µM | 
Oc1ccc(-c2nc3cc(C(F)(F)F)ccc3[nH]2)cc1 | 219 µM | 51.1% | 37% | 219 µM | 
FC(F)(F)c1ccc2[nH]c(-c3ccc4c(c3)OCO4)nc2c1 | 38.5 µM | 101% | 99.6% | 77.4 µM | 
COc1cc(-c2nc3cc(C(F)(F)F)ccc3[nH]2)ccc1O | 34.8 µM | 99.5% | 97.7% | 140 µM | 
O=[N+]([O-])c1ccc2[nH]c(-c3ccccc3)nc2c1 | 4.93 µM | 73.8% | 60.5% | 35.1 µM | 
CCOc1ccccc1-c1nc2cc([N+](=O)[O-])ccc2[nH]1 | 3.71 µM | 84.8% | 46.4% | 15 µM | 
COc1ccc(-c2nc3cc([N+](=O)[O-])ccc3[nH]2)cc1OC | 2.5 µM | 75% | 36.3% | 302 µM | 
CCCOc1ccc(-c2nc3cc(C(F)(F)F)ccc3[nH]2)cc1 | 524 µM | 51% | 19% | 524 µM | 
CCOc1ccccc1-c1nc2cc(C(F)(F)F)ccc2[nH]1 | 548 µM | 91% | 19.8% | 549 µM | 
FC(F)(F)c1ccc2[nH]c(-c3ccccc3)nc2c1 | 369 µM | 91.2% | 75.6% | 468 µM | 
C[C@H](CS)C(=O)N1CCC[C@H]1C(=O)O |  |  |  |  | Activity (Rattus norvegicus [3]): Active
COc1ccc(-c2nc3cc(C4=NNC(=O)CC4C)ccc3[nH]2)cc1 (stereo not drawn) [PIMOBENDAN] | 4.67 µM | 93.2% |  |  | 
COc1cc(-c2nc3cc([N+](=O)[O-])ccc3[nH]2)ccc1O | 1.81 µM | 91.7% | 55.2% | 19.5 µM | Ratio EC50 (Aorta [4]): 2.5; Activity (Rattus norvegicus [5]): Dose-dependent effect; Activity (Rattus norvegicus [6]): Active; Activity (Rattus norvegicus [7]): Active; Activity (Rattus norvegicus [8]): inactive; Activity (Rattus norvegicus [9]): inactive; Activity (Rattus norvegicus [10]): inactive; Activity (Rattus norvegicus [11]): inactive; Activity (Rattus norvegicus [3]): Active
CC(C)Oc1ccccc1-c1nc2cc([N+](=O)[O-])ccc2[nH]1 | 4.89 µM | 80.7% | 31.7% | 14.1 µM | 
